Test [1] has as its target T1, Glycogen synthase kinase-3 (Homo sapiens, UniProt P49840+P49841). The experiment in a line: Inhibition of glycogen synthase kinase-3 (GSK3-beta). It is filed as protein assay. The gist of the method:
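GSK-3β (20 nM final) in HEPES pH 7.2 with 10 mM MgCl2, 0.1 mg/mL BSA, 1 mM DTT, 0.3 mg/mL heparin. Substrate 2.8 µM biotinylated phospho-primed GS peptide, with 2.5 µM ATP plus [γ-33P]-ATP. Stopped after 40 min with EDTA. Streptavidin SPA beads added and counted. Reported as pIC50.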

The target of test [2] is T1, Glycogen synthase kinase-3. The experiment in a line: Stimulation of glycogen synthesis in rat skeletal muscle L6 cells.
Test [3] concerns the target T1, Glycogen synthase kinase-3. The experiment in a line: Maximal glycogen synthesis in rat L6 skeletal muscle cells in response to 1 uM insulin. It is filed as functional, cell-based. The gist of the method: (§1)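 Rat L6 muscle cells, with glycogen synthesis tracked as 14C-glucose incorporated into glycogen. Maximum glycogen produced by the compound is expressed as a percentage of the maximum produced by 1 µM insulin.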

Another test deals with MDCK. The experiment in a line: Cell permeation in MDCK cells. It counts as functional, Canis lupus familiaris.
In test [4] the target is T1, Glycogen synthase kinase-3. The experiment in a line: Maximal glycogen synthesis in rat L6 skeletal muscle cells in response to 1 uM insulin (inactive). It is filed as functional, cell-based. A digest of the protocol: as §1

The source made the active and inactive calls. The rule behind the calls is not given here.

T1 sequence (P49840 whole entry, looked up): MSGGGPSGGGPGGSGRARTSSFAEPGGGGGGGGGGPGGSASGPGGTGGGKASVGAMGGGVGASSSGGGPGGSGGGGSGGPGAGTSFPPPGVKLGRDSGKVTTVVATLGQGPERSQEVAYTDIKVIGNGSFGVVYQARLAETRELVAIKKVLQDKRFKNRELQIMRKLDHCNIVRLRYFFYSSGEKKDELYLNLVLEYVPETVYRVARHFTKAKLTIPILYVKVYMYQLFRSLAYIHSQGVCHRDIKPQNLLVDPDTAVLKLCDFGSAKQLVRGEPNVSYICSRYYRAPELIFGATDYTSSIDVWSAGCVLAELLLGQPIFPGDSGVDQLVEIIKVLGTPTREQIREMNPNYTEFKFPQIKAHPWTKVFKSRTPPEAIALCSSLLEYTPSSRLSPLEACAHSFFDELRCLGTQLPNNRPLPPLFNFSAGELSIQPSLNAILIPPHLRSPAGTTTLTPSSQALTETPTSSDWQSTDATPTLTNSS
T1 sequence (P49841 whole entry, looked up): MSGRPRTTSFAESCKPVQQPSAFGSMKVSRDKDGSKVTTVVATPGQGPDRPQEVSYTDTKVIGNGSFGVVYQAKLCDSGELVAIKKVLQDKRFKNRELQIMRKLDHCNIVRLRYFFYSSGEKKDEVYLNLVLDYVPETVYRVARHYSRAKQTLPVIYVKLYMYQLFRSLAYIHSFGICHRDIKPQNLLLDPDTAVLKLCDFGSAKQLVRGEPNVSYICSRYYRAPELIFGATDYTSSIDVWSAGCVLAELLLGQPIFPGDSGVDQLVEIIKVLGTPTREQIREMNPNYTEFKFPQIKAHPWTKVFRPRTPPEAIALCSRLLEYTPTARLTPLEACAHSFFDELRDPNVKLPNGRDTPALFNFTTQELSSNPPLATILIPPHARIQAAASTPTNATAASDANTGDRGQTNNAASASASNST

For orientation: EC50 means the concentration giving half of the maximal effect. Read a high EC50 as a need for much substance. Regarding `CN(C)CCNC(=O)c1ccc(/C=N/Nc2ncnc3c2cnn3-c2cccc3[nH]cnc23)cc1` [PYRAZOLOPYRIMIDINE 1], the “Log IC50” value in test [1] is recorded as -8.8. In test [2], this compound returned an EC50 of 2330 nM. In test [3], this compound yielded a Max of 76%. In the test with MDCK, this compound displayed a Cell permeation of 1.5 ×10⁻⁶ cm/s.
In test [2], `COc1cccc(-n2ncc3c(N/N=C/c4ccncc4)ncnc32)c1` [GW784752X] displayed a half-maximal effective concentration (EC50) of 220 nM. In addition, in test [3], the Max worked out at 37%. Also, the Cell permeation in the test on MDCK came to 12.7 ×10⁻⁶ cm/s.
Regarding `COc1cccc(-n2ncc3c(N/N=C/c4ccc(C(=O)O)cc4)ncnc32)c1`, the “Log IC50” value in test [1] is -7.5. In test [2], this compound showed an EC50 of 1880 nM. The compound also gave a Max in test [3] of 46%. The compound further returned a Cell permeation in the test with MDCK of 6.5 ×10⁻⁶ cm/s.
Take `COc1cccc(-n2ncc3c(N/N=C/c4ccc(F)cc4)ncnc32)c1` [GW817396X]: the “Log IC50” value in test [1] is recorded as -8.1. Further, the Cell permeation in the test with MDCK came out at 0.5 ×10⁻⁶ cm/s. Besides, the Max result in test [4] is “inactive”.
On to `COc1cccc(-n2ncc3c(N/N=C/c4ccc(C(=O)NCCN(C)C)cc4)ncnc32)c1`, for which, in test [1], the “Log IC50” value was -7.8. This compound also returned a concentration for a half-maximal effect (EC50) in test [2] of 4000 nM. Besides, the Max in test [3] came out at 26%. For the same compound, in the test with MDCK, the Cell permeation was determined as 1.5 ×10⁻⁶ cm/s.
As to `Fc1ccc(/C=N/Nc2ncnc3c2cnn3-c2ccccc2)cc1`, the “Log IC50” value in test [1] is -6.2. Further, in the test on MDCK, the Cell permeation came out at 0.5 ×10⁻⁶ cm/s.
Turning to `O=C(O)c1ccc(/C=N/Nc2ncnc3c2cnn3-c2cccc3[nH]cnc23)cc1`, the “Log IC50” value in test [1] is -8.3. Besides, the EC50 in test [2] is 2730 nM. This compound also gave a Max in test [3] of 42%. Moreover, the Cell permeation with MDCK amounted to 1.7 ×10⁻⁶ cm/s.
Taken in the same sequence, the figures for `Fc1ccc(/C=N/Nc2ncnc3c2cnn3-c2cccc3[nH]cnc23)cc1` were -8.2, 230 nM, 57% and 9.2 ×10⁻⁶ cm/s.
Taken in the same sequence, the figures for `C(=N\Nc1ncnc2c1cnn2-c1cccc2[nH]cnc12)/c1ccncc1` were -8.4, 110 nM, 45% and 21.2 ×10⁻⁶ cm/s.
Taken in the same sequence, the figures for `CS(=O)(=O)c1ccc(/C=N/Nc2ncnc3c2cnn3-c2cccc3[nH]cnc23)cc1` were -8.3, 240 nM, 54% and 6.1 ×10⁻⁶ cm/s.
Take `COc1cccc(-n2ncc3c(N/N=C/c4ccc(S(C)(=O)=O)cc4)ncnc32)c1` [PYRAZOLOPYRIMIDINE 2]: in test [1], the “Log IC50” value is -8.6. In test [2], this compound showed an EC50 of 310 nM. In test [3], this compound displayed a Max of 19%. In the test with MDCK, this compound had a Cell permeation of 16.8 ×10⁻⁶ cm/s.
For `CN(C)CCNC(=O)c1ccc(/C=N/Nc2ncnc3c2cnn3-c2ccccc2)cc1`, in test [1], the “Log IC50” value is -7.7. Besides, the Cell permeation with MDCK worked out at 9.8 ×10⁻⁶ cm/s.
Take `C(=N\Nc1ncnc2c1cnn2-c1ccccc1)/c1ccncc1`: the “Log IC50” value in test [1] is recorded as -7. This compound also gave an EC50 in test [2] of 1220 nM. This compound also returned a Max in test [3] of 48%. The Cell permeation in the test with MDCK worked out at 9.9 ×10⁻⁶ cm/s.

(Values after ChEMBL document CHEMBL1147547, “Novel GSK-3 inhibitors with improved cellular activity” (Bioorg Med Chem Lett, 2004).)
